Active and inactive are the calls of the source. No cut-off for these calls is given here.
Experiments:
Assay type in all cases: functional
[1] = Antioxidant activity at 0.5 mM by ferric-thiocyanate method
Method in brief: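 Linoleic acid peroxidation (ferric thiocyanate): sample (final 0.5 mM) with linoleic acid in EtOH/0.05 M phosphate buffer pH 7.0, kept dark at 40 °C for 5 days; aliquot diluted in 75% EtOH, ammonium thiocyanate and ferrous chloride in HCl added, absorbance at 500 nm read at 3 min. Control lacked compound; alpha-tocopherol and BHA standards.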

[2] = system: Radical scavenging activity; experiment: Antioxidant activity assessed as DPPH radical scavenging activity at 20 uM after 30 mins
Method in brief: (§1)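 DPPH scavenging: test sample in EtOH added to 0.1 M acetic acid buffer pH 5.5 plus 0.5 mM DPPH EtOH solution (stock); stood 30 min at room temperature; absorbance read at 517 nm, activity given as change in optical density. Standards alpha-tocopherol and L-cysteine.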

[3] = system: Radical scavenging activity; experiment: Antioxidant activity assessed as DPPH radical scavenging activity at 80 uM after 30 mins; method in brief: as §1
[4] = system: Radical scavenging activity; experiment: Antioxidant activity assessed as DPPH radical scavenging activity at 40 uM after 30 mins; method in brief: as §1
[5] = system: Radical scavenging activity; experiment: Antioxidant activity assessed as DPPH radical scavenging activity at 10 uM after 30 mins; method in brief: as §1

SMILES | Activity [1] | deltaA [2] | deltaA [3] | deltaA [4] | deltaA [5]
CC(C)c1cc2c(cc1O)[C@@]1(C)CCCC(C)(C)[C@@H]1CC2 | Active | 0.081 | 0.255 | 0.153 | –
COc1ccc(O)c(C(C)(C)C)c1.COc1ccc(O)cc1C(C)(C)C | Active | – | – | – | –
Cc1c(C)c2c(c(C)c1O)CC[C@@](C)(CCC[C@H](C)CCC[C@H](C)CCCC(C)C)O2 | – | 0.471 | – | 0.934 | 0.252
N[C@@H](CS)C(=O)O | – | 0.161 | 0.754 | 0.355 | –
